Measurements taken from ChEMBL document CHEMBL3596099, “Strong positive cooperativity in binding to the A3T3 repeat by Hoechst 33258 derivatives attaching the quinoline units at the end of a branched linker” (Bioorg Med Chem, 2015).
Each block holds one compound with its values, some of them ahead of it. Activity calls are given as the source filed them. The rule behind the calls is not given here.

Experiments:
Assay type in all cases: nucleic-acid assay
Nucleic Acid [1] = test: Binding affinity to A3T3 repeat containing DNA5(3) (unknown origin) assessed as cooperativity with DNA at 10 nM by fluorescence titration based McGhee-von Hippel analysis
Procedure, shortened: (§1)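 Ligand at 10 nM in 3.0 mM HEPES, 3.0 mM NaCl, pH 7.0 is stirred 4 h at room temperature in a quartz cell. DNA is added in aliquots, 0–0.8 μM (0–4 μM in A3T3), with 1 h stirring after each addition. Fluorescence is read with 363 nm excitation at 25 °C and ΔF is plotted against A3T3 concentration. Data are fitted to a two-mode (high/low affinity) model. McGhee–von Hippel analysis then gives n, K and ω.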

Nucleic Acid [2] = test: Binding affinity to A3T3 repeat not-containing DNA0 (unknown origin) assessed as increase in fluorescence intensity at 10 nM by fluorescence titration method; procedure, shortened: as §1
Nucleic Acid [3] = test: Binding affinity to A3T3 repeat containing DNA5(3) (unknown origin) assessed as association constant for changes at 327 nm at 0 to 4 uM by CD spectroscopy
Nucleic Acid [4] = test: Binding affinity to A3T3 repeat containing DNA5(3) (unknown origin) assessed as association constant for changes at 275 nm at 0 to 4 uM by CD spectroscopy
Nucleic Acid [5] = test: Binding affinity to A3T3 repeat containing DNA5(3) (unknown origin) at 5 uM by UV-vis spectroscopy
Procedure, shortened: (§2)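 UV–vis spectra of 5 μM ligand with or without DNA5(3), in 3.0 mM HEPES, 3.0 mM NaCl, pH 7.0, 25 °C. Samples are stirred 7 h at room temperature before measurement. Band shifts and % absorbance change are recorded for the Hoechst and quinoline regions.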

Nucleic Acid [6] = test: Binding affinity to A3T3 repeat containing DNA5(3) (unknown origin) assessed as Hoechst region-induced shift to longer wavelength (372.5 to 384.5 nm) with increase in intensity at 5 uM by UV-vis spectroscopy; procedure, shortened: as §2
Nucleic Acid [7] = test: Binding affinity to A3T3 repeat containing DNA5(3) (unknown origin) assessed as quinoline region-induced shift to shorter wavelength (328.5 to 326.5 nm) with % increase in intensity at 5 uM by UV-vis spectroscopy; procedure, shortened: as §2
Nucleic Acid [8] = test: Binding affinity to A3T3 repeat containing DNA5(3) (unknown origin) at 0 to 4 uM by CD spectroscopy
Nucleic Acid [9] = test: Binding affinity to A3T3 repeat containing DNA1 (unknown origin) at 10 uM by CD spectroscopy
Procedure, shortened: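 CD spectrum of DNA1 (5 μM in A3T3) recorded alone and with ligand at 10 μM (2 equiv relative to A3T3).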

Structure (SMILES): CN1CCN(c2cc(C(=O)NCCN(CCC(=O)NCCOCCOCCNC(=O)COc3ccc4ccccc4n3)CCC(=O)NCCOCCOCCNC(=O)COc3ccc4ccccc4n3)c3nc(-c4ccc5nc(-c6ccc(O)cc6)[nH]c5c4)[nH]c3c2)CC1
- Activity (Nucleic Acid [1]): inactive

Structure (SMILES): CN1CCN(c2cc(C(=O)NCCN(CCC(=O)NCCOCCOCCNC(=O)COc3cccnc3)CCC(=O)NCCOCCOCCNC(=O)COc3cccnc3)c3nc(-c4ccc5nc(-c6ccc(O)cc6)[nH]c5c4)[nH]c3c2)CC1
- Activity (Nucleic Acid [1]): inactive

Structure (SMILES): CN1CCN(c2cc(C(=O)NCCN(CCC(=O)NCCNC(=O)COc3ccc4ncccc4c3)CCC(=O)NCCNC(=O)COc3ccc4ncccc4c3)c3nc(-c4ccc5nc(-c6ccc(O)cc6)[nH]c5c4)[nH]c3c2)CC1
- Activity (Nucleic Acid [1]): inactive

Structure (SMILES): CN1CCN(c2cc(C(=O)NCCN(CCC(=O)NCCOCCOCCNC(=O)COc3ccc4ncccc4c3Br)CCC(=O)NCCOCCOCCNC(=O)COc3ccc4ncccc4c3Br)c3nc(-c4ccc5nc(-c6ccc(O)cc6)[nH]c5c4)[nH]c3c2)CC1
- Activity (Nucleic Acid [5]): inactive

Structure (SMILES): CN1CCN(c2cc(C(=O)NCCN(CCC(=O)NCCOCCOCC(=O)NCCOCCOCCNC(=O)COc3ccc4ncccc4c3)CCC(=O)NCCOCCOCC(=O)NCCOCCOCCNC(=O)COc3ccc4ncccc4c3)c3nc(-c4ccc5nc(-c6ccc(O)cc6)[nH]c5c4)[nH]c3c2)CC1
- Activity (Nucleic Acid [1]): inactive

Second part, the compound after the results:

- Activity (Nucleic Acid [1]): Active
Structure (SMILES): CN1CCN(c2cc(C(=O)NCCN(CCC(=O)NCCOCCOCCNC(=O)COc3ccc4cnccc4c3)CCC(=O)NCCOCCOCCNC(=O)COc3ccc4cnccc4c3)c3nc(-c4ccc5nc(-c6ccc(O)cc6)[nH]c5c4)[nH]c3c2)CC1

- Activity (Nucleic Acid [1]): Active
Structure (SMILES): CN1CCN(c2cc(C(=O)NCCN(CCC(=O)NCCOCCOCCNC(=O)COc3ccc4ccccc4c3)CCC(=O)NCCOCCOCCNC(=O)COc3ccc4ccccc4c3)c3nc(-c4ccc5nc(-c6ccc(O)cc6)[nH]c5c4)[nH]c3c2)CC1

- Activity (Nucleic Acid [1]): inactive
Structure (SMILES): CN1CCN(c2cc(C(=O)NCCN(CCC(=O)NCCOCCOCCNC(=O)COc3ccc4nccnc4c3)CCC(=O)NCCOCCOCCNC(=O)COc3ccc4nccnc4c3)c3nc(-c4ccc5nc(-c6ccc(O)cc6)[nH]c5c4)[nH]c3c2)CC1

- Activity (Nucleic Acid [2]): inactive
- K (Nucleic Acid [3]): 3.9 ×10⁵ /M
- K (Nucleic Acid [4]): 6.5 ×10⁶ /M
- Activity (Nucleic Acid [5]): Active
- Activity (Nucleic Acid [6]): 50%
- Activity (Nucleic Acid [7]): 43%
- Activity (Nucleic Acid [1]): Active
- Activity (Nucleic Acid [8]): Active
- Activity (Nucleic Acid [9]): inactive
Structure (SMILES): CN1CCN(c2cc(C(=O)NCCN(CCC(=O)NCCOCCOCCNC(=O)COc3ccc4ncccc4c3)CCC(=O)NCCOCCOCCNC(=O)COc3ccc4ncccc4c3)c3nc(-c4ccc5nc(-c6ccc(O)cc6)[nH]c5c4)[nH]c3c2)CC1
